Assay results as given in ChEMBL document CHEMBL4619740, “Chalcones bearing a 3,4,5-trimethoxyphenyl motif are capable of selectively inhibiting oncogenic K-Ras signaling” (Bioorg Med Chem Lett, 2020).
Active and inactive are the calls of the source. No cut-off for these calls is given here.

Columns and labels:
[1] = target: GTPase KRas (Homo sapiens) (UniProt P01116); assay: Inhibition of KRAS in human NCI-H358 cells assessed as MARCK phosphorylation level at 1 uM incubated for 48 hrs by Western blot analysis (reference value: 1.00 +/- 0.39); type: cell-based
[2] = system: GTPase KRas (Homo sapiens), P01116 [G12V]; assay: Inhibition of GFP-tagged KRAS G12V mutant (unknown origin) expressed in MDCK cells assessed as MARCK phosphorylation level at 25 uM incubated for 48 hrs by Western blot analysis (reference value: 1.00 +/- 0.13); type: cell-based
[3] = system: GTPase KRas (Homo sapiens), P01116 [G12V]; assay: Inhibition of GFP-tagged KRAS G12V mutant (unknown origin) expressed in MDCK cells assessed as reduction in Akt phosphorylation level incubated for 48 hrs by Western blot analysis; type: cell-based
Outline: (§1)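 MDCK cells stably expressing GFP-tagged K-RasG12V or H-RasG12V treated 48 h; lysates immunoblotted with anti-ppERK or anti-pAkt (S473) antibodies, total ERK and Akt as loading controls. Quantified as means ± S.E.M. of three independent experiments versus DMSO-treated cells; one-way ANOVA.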

[4] = system: GTPase KRas (Homo sapiens), P01116 [G12V]; assay: Inhibition of GFP-tagged KRAS G12V mutant (unknown origin) expressed in MDCK cells assessed as MARCK phosphorylation level at 1 uM incubated for 48 hrs by Western blot analysis (reference value: 1.00 +/- 0.13); type: cell-based
[5] = system: GTPase HRas (Homo sapiens), P01112 [G12V]; assay: Inhibition of GFP-tagged HRAS G12V mutant (unknown origin) expressed in MDCK cells assessed as reduction in ERK phosphorylation level incubated for 48 hrs by Western blot analysis; type: cell-based; outline: as §1
[6] = system: GTPase KRas (Homo sapiens), P01116 [G12V]; assay: Inhibition of GFP-tagged KRAS G12V mutant (unknown origin) expressed in MDCK cells assessed as increase in MARCK phosphorylation level incubated for 48 hrs by Western blot analysis
[7] = system: GTPase KRas (Homo sapiens), P01116 [G12V]; assay: Inhibition of GFP-tagged KRAS G12V mutant (unknown origin) expressed in MDCK cells assessed as reduction in ERK phosphorylation level incubated for 48 hrs by Western blot analysis; type: cell-based; outline: as §1
[8] = target: GTPase KRas (Homo sapiens) (UniProt P01116); assay: Inhibition of KRAS in human NCI-H358 cells assessed as MARCK phosphorylation level at 25 uM incubated for 48 hrs by Western blot analysis (reference value: 1.00 +/- 0.39); type: cell-based
[9] = system: GTPase KRas (Homo sapiens), P01116 [G12V]; assay: Inhibition of GFP-tagged KRAS G12V mutant (unknown origin) expressed in MDCK cells assessed as MARCK phosphorylation level at 5 uM incubated for 48 hrs by Western blot analysis (reference value: 1.00 +/- 0.13); type: cell-based
[10] = system: GTPase HRas (Homo sapiens), P01112 [G12V]; assay: Inhibition of GFP-tagged HRAS G12V mutant (unknown origin) expressed in MDCK cells assessed as reduction in Akt phosphorylation level incubated for 48 hrs by Western blot analysis; type: cell-based; outline: as §1
[11] = target: GTPase KRas (Homo sapiens) (UniProt P01116); assay: Inhibition of KRAS in human NCI-H358 cells assessed as MARCK phosphorylation level at 10 uM incubated for 48 hrs by Western blot analysis (reference value: 1.00 +/- 0.39); type: cell-based
[12] = system: GTPase KRas (Homo sapiens), P01116 [G12V,S181A]; assay: Inhibition of GFP-tagged KRAS G12V/S181A mutant (unknown origin) expressed in MDCK cells cotransfected with mCherry-CAXX assessed as reduction in KRAS G12V-plasma membrane dissociation incubated for 48 hrs by quantitative confocal microscopic method; type: cell-based
[13] = target: GTPase KRas (Homo sapiens) (UniProt P01116); assay: Inhibition of KRAS in human NCI-H358 cells assessed as increase in MARCK phosphorylation level incubated for 48 hrs by Western blot analysis
GTPase KRas = GTPase KRas (Homo sapiens, UniProt P01116, G12V); assay: Inhibition of GFP-tagged KRAS G12V mutant (unknown origin) expressed in MDCK cells cotransfected with mCherry-CAXX assessed as increase in KRAS G12V-plasma membrane dissociation incubated for 48 hrs by quantitative confocal microscopic method; type: cell-based
Outline: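 MDCK cells stably co-expressing mGFP-K-RasG12V and mCherry-CAAX (endomembrane marker) treated with a range of compound concentrations for 48h. Cells fixed in 4% paraformaldehyde, imaged by confocal microscopy. PM dissociation scored as the fraction of mCherry-CAAX co-localized with GFP-K-RasG12V (Manders coefficient). IC50 estimated from dose-response plots from three independent experiments.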

[14] = target: GTPase KRas (Homo sapiens) (UniProt P01116); assay: Inhibition of KRAS in human NCI-H358 cells assessed as MARCK phosphorylation level at 5 uM incubated for 48 hrs by Western blot analysis (reference value: 1.00 +/- 0.39); type: cell-based
[15] = system: GTPase KRas (Homo sapiens), P01116 [G12V]; assay: Inhibition of GFP-tagged KRAS G12V mutant (unknown origin) expressed in MDCK cells assessed as MARCK phosphorylation level at 10 uM incubated for 48 hrs by Western blot analysis (reference value: 1.00 +/- 0.13); type: cell-based
[16] = system: GTPase HRas (Homo sapiens), P01112 [G12V]; assay: Inhibition of GFP-tagged HRAS G12V mutant (unknown origin) expressed in MDCK cells cotransfected with mCherry-CAXX assessed as effect on HRAS G12V-plasma membrane dissociation incubated for 48 hrs by quantitative confocal microscopic method; type: cell-based
Outline: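 MDCK cells stably co-expressing mGFP-RasG12V (K- or H-) and mCherry-CAAX endomembrane marker treated with a range of concentrations for 48 h, fixed in 4% paraformaldehyde, imaged by quantitative confocal microscopy. Fraction of mCherry-CAAX co-localized with GFP-Ras by Manders coefficient; IC50 for PM dissociation estimated from dose-response plots of three independent experiments.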

Chain of GTPase KRas (Homo sapiens) (P01116 whole entry, looked up): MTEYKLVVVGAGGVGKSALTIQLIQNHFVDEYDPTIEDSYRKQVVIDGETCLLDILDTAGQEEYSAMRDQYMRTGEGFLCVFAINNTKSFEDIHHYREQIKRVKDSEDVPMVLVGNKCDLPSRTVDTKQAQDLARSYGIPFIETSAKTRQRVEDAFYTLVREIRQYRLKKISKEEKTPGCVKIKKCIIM
Chain of GTPase HRas (Homo sapiens), P01112 [G12V] (P01112 whole entry G12V): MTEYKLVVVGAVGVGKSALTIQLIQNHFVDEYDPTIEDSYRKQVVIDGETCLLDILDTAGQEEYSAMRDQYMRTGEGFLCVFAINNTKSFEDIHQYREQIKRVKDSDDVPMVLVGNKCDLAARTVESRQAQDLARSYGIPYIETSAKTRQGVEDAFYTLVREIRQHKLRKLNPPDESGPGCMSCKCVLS
Chain of GTPase KRas (Homo sapiens), P01116 [G12V] (P01116 whole entry G12V): as the sequence (P01116 whole entry, looked up) above, with G12V counted along it
Chain of GTPase KRas (P01116 whole entry G12V): as the sequence (P01116 whole entry, looked up) above, with G12V counted along it
Chain of GTPase KRas (Homo sapiens), P01116 [G12V,S181A] (P01116 1-164 with tags or gaps G12V,S181A): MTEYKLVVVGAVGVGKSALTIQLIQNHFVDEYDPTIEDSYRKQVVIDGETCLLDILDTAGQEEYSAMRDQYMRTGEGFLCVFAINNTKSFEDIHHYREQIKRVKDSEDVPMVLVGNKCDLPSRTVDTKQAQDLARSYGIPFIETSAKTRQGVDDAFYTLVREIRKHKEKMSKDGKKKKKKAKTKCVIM

In the case of `COc1cc(/C=C/C(=O)c2ccc([N+](=O)[O-])cc2)cc(OC)c1OC`, the fold change (FC) [1] is reported as 1.89, the fold change (FC) [2] is reported as 2.8 and the inhibition [3] is reported as “Active”. For the same compound, the fold change (FC) [4] was 1.31, the inhibition [5] was “inactive” and the inhibition [6] was “Dose-dependent effect”. For the same compound, the inhibition [7] was “Active”, the fold change (FC) [8] was 2.65 and the fold change (FC) [9] was 1.76. For the same compound, the inhibition [10] was “inactive”, the fold change (FC) [11] was 2.57 and the inhibition [12] was “inactive”. For the same compound, the inhibition [13] was “Dose-dependent effect”, the IC50 (GTPase KRas) was 7.01 µM and the fold change (FC) [14] was 1.92. For the same compound, the fold change (FC) [15] was 2.85 and the inhibition [16] was “inactive”.
With `COc1cc(/C=C/C(=O)c2ccc(F)cc2)cc(OC)c1OC` the IC50 (GTPase KRas) was 15.9 µM.
`COc1cc(/C=C/C(=O)c2c(F)cccc2F)cc(OC)c1OC` showed an IC50 (GTPase KRas) of 8.2 µM.
`COc1cc(/C=C/C(=O)c2ccccn2)cc(OC)c1OC` was tested, and the IC50 (GTPase KRas) was 53 µM.
In the case of `COc1cc(/C=C/C(=O)c2ccc(Br)cc2)cc(OC)c1OC`, the IC50 (GTPase KRas) is reported as 24.6 µM.
In the case of `COc1ccc(C(=O)/C=C/c2cc(OC)c(OC)c(OC)c2)cc1`, the IC50 (GTPase KRas) is reported as 8.29 µM.
Compound `COc1cc(C(=O)/C=C/c2ccc([N+](=O)[O-])cc2)cc(OC)c1OC` has an IC50 (GTPase KRas) of 8.2 µM.
For `COc1cc(/C=C/C(=O)c2ccc(N(C)C)cc2)cc(OC)c1OC`, the IC50 (GTPase KRas) was 7.42 µM and the inhibition [16] was “inactive”.
For `COc1cc(C(=O)/C=C/c2c(F)cccc2F)cc(OC)c1OC`, the IC50 (GTPase KRas) was 7.49 µM.
With `COc1cc(/C=C/C(=O)c2ccc(N)cc2)cc(OC)c1OC` the IC50 (GTPase KRas) was 9.17 µM.
